Test results taken from ChEMBL document CHEMBL4138243, “Synthesis, biological evaluation, and metabolic stability of phenazine derivatives as antibacterial agents” (Eur J Med Chem, 2018).
≈ marks a conversion by molar mass, not a printed value. Calls of active or inactive are those of the source. The rule behind the calls is not given here.

Experiments:
Escherichia coli [1] = assay: Antibacterial activity against Escherichia coli K-12 after 24 hrs by broth microdilution method; type: functional; conditions: K-12, 24 h
Procedure, shortened: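 Broth microdilution per ASM Clinical Microbiology Procedures Handbook (3rd ed.); 1 mg/mL DMSO stock serially 2-fold diluted in Mueller Hinton broth with 5% DMSO; inoculum from direct colony suspension at 0.5 McFarland; static incubation 37 °C, 24 h. MIC = lowest concentration without visible growth (eye and OD600). Vancomycin and gentamicin positive controls, medium negative control; triplicate.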

Staphylococcus aureus [2] = assay: Antibacterial activity against methicillin-resistant Staphylococcus aureus USA300 JE2 after 24 hrs by broth microdilution method; type: functional; conditions: USA300 JE2, 24 h
Procedure, shortened: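 Broth microdilution. Test material taken from a 1 mg/mL DMSO stock and serially diluted 2-fold in Mueller Hinton broth containing 5% DMSO. Wells inoculated with a direct colony suspension at 0.5 McFarland, then incubated statically at 37 °C for 24 h. MIC is the lowest concentration with no growth, read by eye and by OD600. Vancomycin and gentamicin as positive controls. Run in triplicate.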

Staphylococcus aureus [3] = assay: Induction of membrane damage of methicillin-resistant Staphylococcus aureus USA300 JE2 at MIC after 18 hrs by propidium iodide staining-based flow cytometric method; type: functional, organism-based
Procedure, shortened: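 Flow cytometry membrane-permeability assay. […] Propidium iodide stock at 1 mg/mL added, held 15–20 min in the dark, then cells washed three times and resuspended in PBS. Controls: PI-stained untreated cells and cells treated with 70% ethanol.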

[4] = Stability in tris buffer at pH 7.4 at 1 uM after 2 hrs by LC-MS/MS method; type: physicochemical; conditions: pH 7.4, 2 h
Procedure, shortened: (§1)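 Stability tested in simulated gastric fluid (pH 1.2), simulated intestinal fluid (pH 6.8) and 50 mM tris buffer (pH 7.4) using literature protocols.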

Staphylococcus aureus [5] = assay: Induction of biofilm dispersion of methicillin-resistant Staphylococcus aureus USA300 JE2 at 1 to 32 ug/ml after 24 hrs by crystal violet staining-based assay relative to control; type: functional, organism-based
Procedure, shortened: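 Preformed-biofilm dispersion. Gelatin-coated wells seeded with 1 × 10^6 CFU/mL in TSB with 0.5% glucose and grown 24 h at 37 °C. Medium replaced with 2-fold dilutions in fresh TSB with 0.5% glucose, then a further 24 h at 37 °C. Biofilm fixed with methanol, stained with 0.1% crystal violet, dissolved in methanol:acetic acid:water 4:1:5 and read at OD540.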

Escherichia coli [6] = assay: Induction of membrane damage of Escherichia coli K-12 at 2 times MIC after 18 hrs by transmission electron microscopic method; type: functional, organism-based
[7] = Stability in simulated gastric fluid at pH1.2 at 1 uM after 2 hrs by LC-MS/MS method; type: ADME; conditions: simulated gi fluid, pH 1.2, 2 h; procedure, shortened: as §1
Staphylococcus aureus [8] = assay: Antibacterial activity against methicillin-resistant Staphylococcus aureus USA300 JE2 at 10 times MIC after 6 days by Kirby Bauer method; type: functional, organism-based
Procedure, shortened: (§2)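 Mutant-resistance disc assay. Culture grown in Mueller Hinton broth for 4 h, diluted to 1.5 × 10^8 CFU/mL (0.5 McFarland) and spread on Mueller Hinton agar. 6 mm paper discs loaded with compound in DMSO at 10 × MIC. Plates at 37 °C. Inhibition zone diameter read at 24 h. Plates then kept 6 days and checked for colonies growing inside the zone.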

Staphylococcus aureus [9] = assay: Antibacterial activity against methicillin-resistant Staphylococcus aureus USA300 JE2 at 10 times MIC after 24 hrs by Kirby Bauer method; type: functional; procedure, shortened: as §2
[10] = Metabolic stability in human liver S9 fraction at 1 uM after 5 to 60 mins by LC-MS/MS method; type: ADME, subcellular; conditions: s9, 1 µM
Procedure, shortened: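 Compounds incubated with human liver S9 fraction, covering phase I and phase II enzymes; depletion followed over incubation time as percent remaining. Mean ± S.D., n = 3.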

Staphylococcus aureus [11] = assay: Induction of membrane damage of methicillin-resistant Staphylococcus aureus USA300 JE2 at 2 times MIC after 18 hrs by transmission electron microscopic method; type: functional, organism-based
Procedure, shortened: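 TEM. […] Cells washed three times in PBS, then fixed in 2% glutaraldehyde with 2% paraformaldehyde in 0.1 M phosphate buffer.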

Staphylococcus aureus [12] = assay: Inhibition of biofilm formation of methicillin-resistant Staphylococcus aureus USA300 JE2 at 8 times MIC after 24 hrs by crystal violet staining-based assay relative to control; type: functional
Procedure, shortened: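 Biofilm formation inhibition. Gelatin-coated wells received 2-fold dilutions in TSB with 0.5% glucose plus cells at 2 × 10^6 CFU/mL from fresh culture. Incubated at 37 °C for 24 h. Wells gently rinsed, stained with 0.1% crystal violet for 10 min, destained in methanol:acetic acid:water 4:1:5 and read at OD540.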

[13] = Toxicity in Galleria mellonella larvae assessed as survival at 3 ug/ml after 96 hrs relative to control; type: organism-based; conditions: in vivo
[14] = Stability in simulated intestinal fluid at pH 6.8 at 1 uM after 2 hrs by LC-MS/MS method; type: ADME; conditions: simulated gi fluid, pH 6.8, 2 h; procedure, shortened: as §1

| SMILES | MIC (Escherichia coli [1]) | MIC (Staphylococcus aureus [2]) | other results |
| --- | --- | --- | --- |
| COc1ccc2nc3c(C(=O)O)cccc3nc2c1 | 64 µg/mL (≈ 252 µM) | 256 µg/mL (≈ 1010 µM) |  |
| COC(=O)c1cccc2nc3cc(OC)ccc3nc12 | 64 µg/mL (≈ 239 µM) | 128 µg/mL (≈ 477 µM) |  |
| CS(=O)(=O)NC(=O)c1cccc2nc3cccc(F)c3nc12 | 128 µg/mL (≈ 401 µM) | 64 µg/mL (≈ 200 µM) |  |
| CS(=O)(=O)NC(=O)c1cccc2nc3cccc(Cl)c3nc12 | 128 µg/mL (≈ 381 µM) | 2 µg/mL (≈ 5.96 µM) | Activity (Staphylococcus aureus [3]): inactive; Stability [4]: Stable; Activity (Staphylococcus aureus [5]): inactive; Activity (Escherichia coli [6]): inactive; Stability [7]: Stable; Activity (Staphylococcus aureus [8]): Active; diameter of the inhibition zone (DIZ) (Staphylococcus aureus [9]): 16 mm; Stability [10]: Stable; Activity (Staphylococcus aureus [11]): inactive; inhibition (INH) (Staphylococcus aureus [12]): 90%; survival at 96 h [13]: 70%; Stability [14]: Stable |
| COc1cc(Br)c2nc3c(C(=O)O)cccc3nc2c1 | 256 µg/mL (≈ 768 µM) | 64 µg/mL (≈ 192 µM) |  |
| COc1ccc(OC)c2nc3c(C(=O)O)cccc3nc12 | 64 µg/mL (≈ 225 µM) | 64 µg/mL (≈ 225 µM) |  |
| N#Cc1cccc2nc3cccc(Cl)c3nc12 | 64 µg/mL (≈ 267 µM) | > 256 µg/mL |  |
| O=C(O)c1cccc2nc3c(Cl)ccc(Cl)c3nc12 | 128 µg/mL (≈ 437 µM) | 64 µg/mL (≈ 218 µM) |  |
| NC(=O)c1cccc2nc3c(Cl)ccc(Cl)c3nc12 | 32 µg/mL (≈ 110 µM) | 128 µg/mL (≈ 438 µM) |  |
| COc1ccc(Br)c2nc3c(C(=O)NS(C)(=O)=O)cccc3nc12 | 64 µg/mL (≈ 156 µM) | 128 µg/mL (≈ 312 µM) |  |
| O=C(Nc1nnn[nH]1)c1cccc2nc3cccc(Cl)c3nc12 | 128 µg/mL (≈ 393 µM) | 32 µg/mL (≈ 98.2 µM) |  |
| COc1ccc(Br)c2nc3c(C(=O)O)cccc3nc12 | 64 µg/mL (≈ 192 µM) | 128 µg/mL (≈ 384 µM) |  |
| COC(=O)c1cccc2nc3cccc(OC)c3nc12 | 128 µg/mL (≈ 477 µM) | 128 µg/mL (≈ 477 µM) |  |
| COC(=O)c1cccc2nc3cc(OC)cc(Br)c3nc12 | 128 µg/mL (≈ 369 µM) | 128 µg/mL (≈ 369 µM) |  |
| COC(=O)c1cccc2nc3cc(Br)cc(OC)c3nc12 | 128 µg/mL (≈ 369 µM) | 128 µg/mL (≈ 369 µM) |  |
